≈ marks a conversion by molar mass, not a printed value.
Legend:
[1] = tested on: Enterococcus faecium; assay: Tested for in vitro antibacterial activity against Enterococcus faecium 02D31P2 vancomycin teicoplanin erythromycin resistance phenotype; format: functional
[2] = tested on: Staphylococcus aureus; assay: IC50 was determined for gyrase B of Staphylococcus aureus against novobiocin (0.5 mg/mL) as reference; IC50nov/IC50comp
[3] = tested on: Staphylococcus epidermidis; assay: Tested for in vitro antibacterial activity against Staphylococcus epidermidis 012GO42 oxacillin resistance phenotype; format: functional
[4] = tested on: Staphylococcus aureus; assay: Tested for in vitro antibacterial activity against Staphylococcus aureus 011 HT3 phenotype; format: functional
[5] = tested on: Staphylococcus aureus; assay: Tested for in vitro antibacterial activity against Staphylococcus aureus 011 GO64 ofloxacin oxacillin erythromycin resistance phenotype; format: functional
[6] = tested on: Streptococcus pyogenes; assay: Tested for in vitro antibacterial activity against Streptococcus pyogenes O2A1UC1 phenotype; format: functional
[7] = tested on: Staphylococcus aureus; assay: Tested for in vitro antibacterial activity against Staphylococcus aureus 011 HT1 novobiocin resistance phenotype; format: functional
[8] = Tested for Tmax value at the dose of 10 mg/kg when administered perorally in mouse; format: ADME, organism-based; design: dose 10 mg/kg, route oral; settings: in vivo, po
Method in brief: (§1)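 Mouse pharmacokinetics used 10 mg/kg given IV and PO. Tmax and Cmax (µg/ml) come from oral dosing, half-life is in hours, and oral bioavailability is F%.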

[9] = Tested for bioavailability of the compound; format: ADME, organism-based; settings: mouse, in vivo; method in brief: as §1
[10] = Tested for half life at the dose of 10 mg/kg when administered intravenously; format: ADME, organism-based; design: dose 10 mg/kg, route intravenous; settings: mouse, in vivo, iv; method in brief: as §1
[11] = Tested for Cmax value at the dose of 10 mg/kg when administered perorally in mouse; format: ADME, organism-based; design: dose 10 mg/kg, route oral; settings: in vivo, po; method in brief: as §1
[12] = tested on: Enterococcus faecium; assay: Minimum inhibitory concentration of the orally administered compound evaluated against vancomycin resistant Enterococci faecium D3HT12 strain in mice; format: functional
[13] = tested on: Enterococcus; assay: Minimum inhibitory concentration evaluated against enterococci species resistant to vancomycin [65]*; format: functional
[14] = tested on: Enterococcus; assay: Minimum inhibitory concentration evaluated against enterococci species resistant to vancomycin and teicoplanin [17]*; format: functional
[15] = tested on: Enterococcus; assay: Minimum inhibitory concentration evaluated against enterococci species susceptible to vancomycin [26]*; format: functional
[16] = tested on: Enterococcus faecalis; assay: Minimum inhibitory concentration of the orally administered compound evaluated against Enterococci faecalis D2HT6 strain in mice; format: functional
[17] = tested on: Enterococcus faecium; assay: Minimum inhibitory concentration of the orally administered compound evaluated against Enterococci faecium D3HT7 strain in mice; format: functional
[18] = tested on: Enterococcus faecium; assay: Minimum inhibitory concentration of the orally administered compound evaluated against vancomycin resistant Enterococci faecium D3AP9 strain in mice; format: functional
[19] = tested on: Enterococcus faecium; assay: Minimum inhibitory concentration of the orally administered compound evaluated against vancomycin resistant Enterococci faecium D3HM3 strain in mice; format: functional
[20] = tested on: Enterococcus faecium; assay: Minimum inhibitory concentration of the orally administered compound evaluated against vancomycin resistant Enterococci faecium D3HM4 strain in mice; format: functional
[21] = tested on: Enterococcus; assay: In vitro anti-enterococcal activity against enterococci species resistant to vancomycin and teicoplanin [17]* expressed as geometric mean; format: functional
[22] = tested on: Enterococcus; assay: In vitro anti-enterococcal activity against enterococci species susceptible to vancomycin [26]* expressed as geometric mean; format: functional
[23] = tested on: pneumococci; assay: In vitro anti-streptococcal activity against pneumococci resistant to penicillin [29]* expressed as geometric mean; format: functional
[24] = Minimum inhibitory concentration evaluated against pneumococci resistant to penicillin [29]*; format: functional
[25] = tested on: Staphylococcus aureus; assay: Minimum inhibitory concentration of the orally administered compound evaluated against Staphylococcus aureus HT-18 strain in mice; format: functional
[26] = tested on: Staphylococcus sp.; assay: Minimum inhibitory concentration evaluated against Staphylococcus species [91]*; format: functional
Method in brief: (§2)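 Two-fold agar dilution MIC, in µg/mL, against Staphylococcus panels grouped by resistance phenotype (oxacillin and/or ofloxacin resistant). Per-panel values are reported as the geometric mean and MIC90 across strains; the strain count per panel is given in brackets.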

[27] = tested on: Staphylococcus sp.; assay: Minimum inhibitory concentration evaluated against Staphylococcus species resistant to ofloxacin [59]*; format: functional; method in brief: as §2
[28] = tested on: Staphylococcus sp.; assay: Minimum inhibitory concentration evaluated against Staphylococcus species resistant to oxacillin [66]*; format: functional; method in brief: as §2
[29] = tested on: Staphylococcus sp.; assay: Minimum inhibitory concentration evaluated against Staphylococcus species resistant to oxacillin and ofloxacin [47]*; format: functional; method in brief: as §2
[30] = Minimum inhibitory concentration of the orally administered compound evaluated against […] PW3 strain in mice; format: functional
[31] = tested on: Streptococcus sp.; assay: In vitro anti-streptococcal activity against Streptococci species (viridans) [25]* expressed as geometric mean; format: functional
[32] = tested on: Streptococcus sp.; assay: In vitro anti-streptococcal activity against Streptococci species [38]* expressed as geometric mean; format: functional
[33] = tested on: Streptococcus sp.; assay: Minimum inhibitory concentration evaluated against Streptococci species (viridans) [25]*; format: functional
[34] = tested on: Streptococcus sp.; assay: Minimum inhibitory concentration evaluated against Streptococci species [38]*; format: functional
[35] = tested on: Staphylococcus aureus; assay: Minimum inhibitory concentration of the orally administered compound evaluated against Staphylococcus aureus GO3 strain in mice; format: functional
[36] = tested on: Staphylococcus aureus; assay: Minimum inhibitory concentration of the orally administered compound evaluated against Staphylococcus aureus GR56 strain resistant to oxacillin in mice; format: functional
[37] = tested on: Staphylococcus aureus; assay: Minimum inhibitory concentration of the orally administered compound evaluated against Staphylococcus aureus HT-17 strain in mice; format: functional
[38] = tested on: Staphylococcus sp.; assay: In vitro anti-staphylococcal activity against Staphylococcus species resistant to ofloxacin [59]* expressed as geometric mean; format: functional; method in brief: as §2
[39] = tested on: Staphylococcus sp.; assay: In vitro anti-staphylococcal activity against Staphylococcus species resistant to oxacillin [66]* expressed as geometric mean; format: functional; method in brief: as §2
[40] = tested on: Staphylococcus sp.; assay: In vitro anti-staphylococcal activity against Staphylococcus species resistant to oxacillin and ofloxacin[47]* expressed as geometric mean; format: functional; method in brief: as §2
[41] = tested on: Mus musculus; assay: Protective dose of orally administered compound against intraperitoneally-induced septicaemia model (Staphylococcus aureus HT-17 strain) in murine; format: functional; settings: po, read-out: PD50
Method in brief: (§3)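 PD50 was measured in a murine septicaemia model, with infection induced intraperitoneally with the named Gram-positive strain. Test compound was given orally and the PD50 was calculated by the probit method.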

[42] = tested on: Mus musculus; assay: Protective dose of orally administered compound against intraperitoneally-induced septicaemia model (Enterococci faecalis D2HT6 strain) in murine; format: functional; settings: po, read-out: PD50; method in brief: as §3
[43] = tested on: Mus musculus; assay: Protective dose of orally administered compound against intraperitoneally-induced septicaemia model (Enterococci faecium D3HT7 strain ) in murine; format: functional; settings: po, read-out: PD50; method in brief: as §3
[44] = tested on: Mus musculus; assay: Protective dose of orally administered compound against intraperitoneally-induced septicaemia model (Staphylococcus aureus GO3 strain) in murine; format: functional; settings: po, read-out: PD50; method in brief: as §3
[45] = tested on: Mus musculus; assay: Protective dose of orally administered compound against intraperitoneally-induced septicaemia model (Staphylococcus aureus HT18) in murine; format: functional; settings: po, read-out: PD50; method in brief: as §3
[46] = tested on: Mus musculus; assay: Protective dose of orally administered compound against intraperitoneally-induced septicaemia model (vancomycin resistant Enterococci faecium D3AP9 strain ) in murine; format: functional; settings: po, read-out: PD50; method in brief: as §3
[47] = tested on: Mus musculus; assay: Protective dose of orally administered compound against intraperitoneally-induced septicaemia model (vancomycin resistant Enterococci faecium D3HM3 strain ) in murine; format: functional; settings: po, read-out: PD50; method in brief: as §3
[48] = tested on: Mus musculus; assay: Protective dose of orally administered compound against intraperitoneally-induced septicaemia model (vancomycin resistant Enterococci faecium D3HM4 strain ) in murine; format: functional; settings: po, read-out: PD50
Method in brief: (§4)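 Mice infected intraperitoneally to induce septicaemia, then given the compound by mouth. PD50 was calculated by the probit method.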

[49] = tested on: Mus musculus; assay: Protective dose of orally administered compound against intraperitoneally-induced septicaemia model (vancomycin resistant Enterococci faecium D3HT12 strain ) in murine; format: functional; settings: po, read-out: PD50; method in brief: as §4
[50] = tested on: Mus musculus; assay: Protective dose of orally administered compound against intraperitoneally-induced septicaemia model (Staphylococcus aureus GR56 strain resistant to oxacillin) in murine; format: functional; settings: po, read-out: PD50; method in brief: as §3
[51] = tested on: Staphylococcus sp.; assay: In vitro anti-staphylococcal activity against Staphylococcus species [91]* expressed as geometric mean; format: functional
Method in brief: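 Two-fold agar-dilution MICs (µg/mL) were run on a panel of staphylococcal isolates and summarised as the geometric mean across strains.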

[52] = tested on: Streptococcus pyogenes; assay: Minimum inhibitory concentration of the orally administered compound evaluated against Streptococcus pyogenes A1UC1 strain in mice
[53] = tested on: Mus musculus; assay: Protective dose of orally administered compound against intraperitoneally-induced septicaemia model (Streptococcus pneumoniae PW3 strain) in murine; settings: po, read-out: PD50
[54] = tested on: Mus musculus; assay: Protective dose of orally administered compound against intraperitoneally-induced septicaemia model (Streptococcus pyogenes A1UC1 strain) in murine; settings: po, read-out: PD50
[55] = tested on: Mus musculus; assay: Protective dose of orally administered compound against intraperitoneally-induced septicaemia model (Streptococcus agalactiae B1HT3 strain) in murine; settings: po, read-out: PD50

SMILES: C#CCONC(=O)O[C@H]1[C@@H](O)[C@H](Oc2ccc3c(=O)c(/C(C)=N/OC)c(O)oc3c2C)OC(C)(C)[C@@H]1OC
- MIC [1]: 2.5 µg/mL (≈ 4.68 µM)
- Ratio [2]: 12.5
- MIC [3]: 0.08 µg/mL (≈ 0.15 µM)
- MIC [4]: 0.16 µg/mL (≈ 0.299 µM)
- MIC [5]: 0.16 µg/mL (≈ 0.299 µM)
- MIC [6]: 0.6 µg/mL (≈ 1.12 µM)
- MIC [7]: 5 µg/mL (≈ 9.35 µM)

SMILES: C#CCONC(=O)O[C@H]1[C@@H](O)[C@H](Oc2ccc3c(=O)c(/C(C)=N/OC)c(O)oc3c2C)O[C@@](C)(CC=C)[C@@H]1OC
- MIC [1]: 0.6 µg/mL (≈ 1.07 µM)
- Ratio [2]: 2.6
- MIC [3]: < 0.04 µg/mL
- MIC [4]: < 0.04 µg/mL
- MIC [6]: 0.3 µg/mL (≈ 0.535 µM)
- MIC [7]: 1.2 µg/mL (≈ 2.14 µM)

SMILES: C#CCONC(=O)O[C@H]1[C@@H](O)[C@H](Oc2ccc3c(=O)c(/C(C)=N/OC)c(O)oc3c2C)OC2(CCCC2)[C@@H]1OC
- Tmax [8]: 0.5 h
- bioavailability [9]: 62%
- half-life [10]: 2.5 h
- Cmax [11]: 5400 ng/mL
- MIC [1]: 0.15 µg/mL (≈ 0.268 µM)
- MIC [12]: 0.15 µg/mL (≈ 0.268 µM)
- MIC90 [13]: 0.6 µg/mL (≈ 1.07 µM)
- MIC90 [14]: 0.3 µg/mL (≈ 0.535 µM)
- MIC90 [15]: 1.2 µg/mL (≈ 2.14 µM)
- MIC [16]: 0.3 µg/mL (≈ 0.535 µM)
- MIC [17]: 0.15 µg/mL (≈ 0.268 µM)
- MIC [18]: 0.6 µg/mL (≈ 1.07 µM)
- MIC [19]: 0.08 µg/mL (≈ 0.143 µM)
- MIC [20]: 0.6 µg/mL (≈ 1.07 µM)
- GM [21]: 0.16
- GM [22]: 0.26
- Ratio [2]: 2.6
- GM [23]: 0.12
- MIC90 [24]: 0.3 µg/mL (≈ 0.535 µM)
- MIC [25]: < 0.04 µg/mL
- MIC90 [26]: 0.15 µg/mL (≈ 0.268 µM)
- MIC90 [27]: 0.15 µg/mL (≈ 0.268 µM)
- MIC90 [28]: 0.15 µg/mL (≈ 0.268 µM)
- MIC90 [29]: 0.15 µg/mL (≈ 0.268 µM)
- MIC [30]: 1.2 µg/mL (≈ 2.14 µM)
- GM [31]: 0.59
- GM [32]: 0.47
- MIC90 [33]: 1.2 µg/mL (≈ 2.14 µM)
- MIC90 [34]: 1.2 µg/mL (≈ 2.14 µM)
- MIC [35]: 0.3 µg/mL (≈ 0.535 µM)
- MIC [36]: 0.08 µg/mL (≈ 0.143 µM)
- MIC [37]: 0.15 µg/mL (≈ 0.268 µM)
- GM [38]: 0.082
- GM [39]: 0.097
- GM [40]: 0.081
- MIC [3]: < 0.04 µg/mL
- MIC [4]: < 0.04 µg/mL
- MIC [6]: 0.15 µg/mL (≈ 0.268 µM)
- ED50 [41]: 2.8 mg/kg
- ED50 [42]: 10 mg/kg
- ED50 [43]: 112 mg/kg
- ED50 [44]: 7.1 mg/kg
- ED50 [45]: 5.6 mg/kg
- ED50 [46]: 44 mg/kg
- ED50 [47]: 32 mg/kg
- ED50 [48]: 77 mg/kg
- ED50 [49]: 40 mg/kg
- MIC [7]: 1.2 µg/mL (≈ 2.14 µM)
- ED50 [50]: 1 mg/kg
- GM [51]: 0.099
- MIC [52]: 0.15 µg/mL (≈ 0.268 µM)
- ED50 [53]: 8.5 mg/kg
- ED50 [54]: 37.6 mg/kg
- ED50 [55]: 27.7 mg/kg
